Data as given in paper PMC2857698 (Biochemistry, 2010).
Several values for one entry are separate records, joined by “and”; a condition that tells them apart may be missing. Equal values may be shown once. Read-outs that look alike come from different tables or passages of the source. One block for each molecule: values may come before it.

What was measured:
EH domain of EHD1 = assay: ITC of NPF peptides binding to EHD1 EH; set-up: species or system mouse; settings: for Ka / TΔS / ΔG / ΔH / ΔS: 25 mM MOPS pH 7.0, 1 mM CaCl2
Outline: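 Mouse EHD1 EH domain (V437–E534) expressed as a GST fusion, purified on glutathione resin and thrombin-cleaved on beads. Protein and peptides were dialysed at 4°C against 25 mM MOPS pH 7.0, 1 mM CaCl2, with KCl varied where applicable. ITC was run at 20°C unless stated (5–25°C), with 50–200 μM protein in the cell and peptide titrant 10-fold higher. Single-site fit gave Ka, n and ΔH; ΔG = −RTlnKa, and TΔS came from ΔG = ΔH − TΔS.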

Eps15 EH2 = assay: ITC of Rsn5-NPF1 with Eps15 EH2; format: binding; settings: protein concentration in the ITC cell increased to 0.5 mM
[1] = molecular target: Rsn5-NPF1 peptide (first NPF motif of Rabenosyn-5) (UniProt Q9H1K0); assay: ITC; settings: pH 7.0; 20 C; 0 mM KCl added; 1 mM CaCl2; 25 mM MOPS pH 7.0
[2] = molecular target: Rsn5-NPF1 peptide (first NPF motif of Rabenosyn-5) (UniProt Q9H1K0); assay: ITC; settings: pH 7.0; 20 C; 0 mM KCl added; 1 mM CaCl2; 25 mM MOPS pH 7.0; remark: listed apart in the source
[3] = molecular target: EH domain of EHD1 (mouse), residues V437 to E534 (mouse) (UniProt Q9WVK4)
EH domain of Reps1 = molecular target: T1, EH domain of Reps1; assay: ITC
T1 chain: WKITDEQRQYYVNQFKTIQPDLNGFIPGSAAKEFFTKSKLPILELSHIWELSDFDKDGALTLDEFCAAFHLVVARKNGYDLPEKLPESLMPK

[4] = molecular target: T2, EH domain of EHD1 (mouse), residues V437 to E534 (mouse, UniProt Q9WVK4 437-534); assay: ITC
T2 sequence (looked up): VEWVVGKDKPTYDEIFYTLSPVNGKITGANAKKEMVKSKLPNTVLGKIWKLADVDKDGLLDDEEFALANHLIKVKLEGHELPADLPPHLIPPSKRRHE

[5] = molecular target: T2, EH domain of EHD1 (mouse), residues …; assay: ITC; remark: listed apart in the source
[6] = molecular target: T2, EH domain of EHD1 (mouse), residues …; assay: ITC; remark: listed apart in the source
[7] = molecular target: T2, EH domain of EHD1 (mouse), residues …; assay: ITC; remark: listed apart in the source
[8] = molecular target: T2, EH domain of EHD1 (mouse), residues …; assay: ITC; remark: listed apart in the source
[9] = molecular target: T2, EH domain of EHD1 (mouse), residues …; assay: ITC; remark: listed apart in the source
[10] = molecular target: T2, EH domain of EHD1 (mouse), residues …; assay: ITC; remark: listed apart in the source
[11] = molecular target: T2, EH domain of EHD1 (mouse), residues …; assay: ITC; remark: listed apart in the source
[12] = molecular target: T2, EH domain of EHD1 (mouse), residues …; assay: ITC; remark: listed apart in the source
[13] = molecular target: T2, EH domain of EHD1 (mouse), residues …; assay: ITC; remark: listed apart in the source
[14] = molecular target: T2, EH domain of EHD1 (mouse), residues …; assay: ITC; remark: listed apart in the source
[15] = molecular target: T2, EH domain of EHD1 (mouse), residues …; assay: ITC; remark: listed apart in the source
[16] = molecular target: T2, EH domain of EHD1 (mouse), residues …; assay: ITC; remark: listed apart in the source

Chain of Rsn5-NPF1 peptide (first NPF motif of Rabenosyn-5) (Q9H1K0 whole entry, looked up, the tested form may be a part): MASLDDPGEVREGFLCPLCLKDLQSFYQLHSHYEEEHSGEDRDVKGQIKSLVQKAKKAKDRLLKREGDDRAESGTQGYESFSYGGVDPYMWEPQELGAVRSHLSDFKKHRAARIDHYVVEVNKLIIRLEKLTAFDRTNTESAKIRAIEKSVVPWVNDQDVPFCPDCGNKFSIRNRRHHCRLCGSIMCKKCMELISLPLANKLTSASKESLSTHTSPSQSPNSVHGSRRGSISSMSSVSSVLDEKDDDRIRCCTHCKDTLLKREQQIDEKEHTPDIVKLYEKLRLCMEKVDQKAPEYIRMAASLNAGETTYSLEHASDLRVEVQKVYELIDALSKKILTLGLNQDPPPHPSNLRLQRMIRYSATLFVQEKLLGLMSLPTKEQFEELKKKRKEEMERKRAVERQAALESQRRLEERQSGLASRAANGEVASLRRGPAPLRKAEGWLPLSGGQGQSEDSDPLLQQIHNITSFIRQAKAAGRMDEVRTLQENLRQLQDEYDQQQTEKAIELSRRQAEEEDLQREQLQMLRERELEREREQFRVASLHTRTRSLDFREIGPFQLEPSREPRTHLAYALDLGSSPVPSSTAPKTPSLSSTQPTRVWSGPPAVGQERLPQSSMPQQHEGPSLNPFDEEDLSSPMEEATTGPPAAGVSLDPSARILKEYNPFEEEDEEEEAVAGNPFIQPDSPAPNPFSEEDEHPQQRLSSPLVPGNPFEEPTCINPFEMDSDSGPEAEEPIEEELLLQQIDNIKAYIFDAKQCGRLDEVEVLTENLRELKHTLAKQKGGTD

Molecule: EHD1 EH domain (EH domain-containing protein 1, C-terminal EH domain)
- ΔH [1]: -11.3 kcal/mol
- ΔH [2]: -11.3 kcal/mol

Molecule: Rabenosyn-5 peptide containing two NPF motifs
- stoichiometry N [3]: 2

Molecule: Ac-YESTNPFTAK-NH2 [Rfp2-NPF2, peptide of NPF2 of Rab11-Fip2 (Ac-YESTNPFTAK-NH2)]
- Ka (EH domain of Reps1): 2000 M⁻¹
- Ka [4]: 6460 M⁻¹
- dH [4]: -11.8 kcal/mol
- stoichiometry N [4]: 0.96
- Ka [5]: 6910 M⁻¹
- dH [5]: -12 kcal/mol
- stoichiometry N [5]: 1.02
- Ka [6]: 7490 M⁻¹
- dH [6]: -11.8 kcal/mol
- stoichiometry N [6]: 0.99
- Ka [7]: 7810 M⁻¹
- dH [7]: -11.3 kcal/mol
- stoichiometry N [7]: 1.04
- Ka [8]: 17800 M⁻¹
- dH [8]: -9.28 kcal/mol
- stoichiometry N [8]: 0.97
- Ka [9]: 12800 M⁻¹
- dH [9]: -10 kcal/mol
- stoichiometry N [9]: 1.02
- Ka [10]: 9390 M⁻¹
- dH [10]: -10.8 kcal/mol
- stoichiometry N [10]: 1.03
- Ka [11]: 6640 M⁻¹ and 7030 M⁻¹
- dH [11]: -11.9 kcal/mol and -11.8 kcal/mol
- stoichiometry N [11]: 1.03 and 1.01
- Ka [12]: 4700 M⁻¹
- dH [12]: -13.3 kcal/mol
- stoichiometry N [12]: 0.99

The next lines start with results.

- fold higher affinity than Rfp2-NPF2 (EH domain of EHD1; ITC, EHD1 EH): 100 fold
- Ka (EH domain of EHD1; ITC, 5.0 °C): 2.03e+06 M⁻¹
- TΔS (EH domain of EHD1; ITC, 5.0 °C): -0.9542 kcal/mol
- ΔG (EH domain of EHD1; ITC, 5.0 °C): -8.02 kcal/mol
- ΔH (EH domain of EHD1; ITC, 5.0 °C): -8.986 kcal/mol
- ΔS (EH domain of EHD1; ITC, 5.0 °C): −3.43 cal mol^−1 K^−1
- Ka (EH domain of EHD1; ITC, 10.0 °C): 1.71e+06 M⁻¹
- TΔS (EH domain of EHD1; ITC, 10.0 °C): -1.606 kcal/mol
- ΔG (EH domain of EHD1; ITC, 10.0 °C): -8.068 kcal/mol
- ΔH (EH domain of EHD1; ITC, 10.0 °C): -9.684 kcal/mol
- ΔS (EH domain of EHD1; ITC, 10.0 °C): −5.67 cal mol^−1 K^−1
- Ka (EH domain of EHD1; ITC, 15.0 °C): 1.1e+06 M⁻¹
- TΔS (EH domain of EHD1; ITC, 15.0 °C): -2.467 kcal/mol
- ΔG (EH domain of EHD1; ITC, 15.0 °C): -7.958 kcal/mol
- ΔH (EH domain of EHD1; ITC, 15.0 °C): -10.44 kcal/mol
- ΔS (EH domain of EHD1; ITC, 15.0 °C): −8.56 cal mol^−1 K^−1
- Ka (EH domain of EHD1; ITC, 20.0 °C): 814000 M⁻¹
- TΔS (EH domain of EHD1; ITC, 20.0 °C): -3.401 kcal/mol
- ΔG (EH domain of EHD1; ITC, 20.0 °C): -7.921 kcal/mol
- ΔH (EH domain of EHD1; ITC, 20.0 °C): -11.33 kcal/mol
- ΔS (EH domain of EHD1; ITC, 20.0 °C): −11.6 cal mol^−1 K^−1
- Ka (EH domain of EHD1; ITC, 20 °C, KCl 25.0 mM): 302000 M⁻¹
- TΔS (EH domain of EHD1; ITC, 20 °C, KCl 25.0 mM): -3.079 kcal/mol
- ΔH (EH domain of EHD1; ITC, 20 °C, KCl 25.0 mM): -10.42 kcal/mol
- ΔS (EH domain of EHD1; ITC, 20 °C, KCl 25.0 mM): −10.5 cal mol^−1 K^−1
- Ka (EH domain of EHD1; ITC, 20 °C, KCl 50.0 mM): 168000 M⁻¹
- TΔS (EH domain of EHD1; ITC, 20 °C, KCl 50.0 mM): -3.401 kcal/mol
- ΔG (EH domain of EHD1; ITC, 20 °C, KCl 50.0 mM): -7.002 kcal/mol
- ΔH (EH domain of EHD1; ITC, 20 °C, KCl 50.0 mM): -10.42 kcal/mol
- ΔS (EH domain of EHD1; ITC, 20 °C, KCl 50.0 mM): −11.6 cal mol^−1 K^−1
- Ka (EH domain of EHD1; ITC, 20 °C, KCl 75.0 mM): 115000 M⁻¹
- TΔS (EH domain of EHD1; ITC, 20 °C, KCl 75.0 mM): -3.548 kcal/mol
- ΔG (EH domain of EHD1; ITC, 20 °C, KCl 75.0 mM): -6.782 kcal/mol
- ΔH (EH domain of EHD1; ITC, 20 °C, KCl 75.0 mM): -10.34 kcal/mol
- ΔS (EH domain of EHD1; ITC, 20 °C, KCl 75.0 mM): −12.1 cal mol^−1 K^−1
- Ka (EH domain of EHD1; ITC, 20 °C, KCl 100.0 mM): 86500 M⁻¹
- TΔS (EH domain of EHD1; ITC, 20 °C, KCl 100.0 mM): -4.251 kcal/mol
- ΔG (EH domain of EHD1; ITC, 20 °C, KCl 100.0 mM): -6.616 kcal/mol
- ΔH (EH domain of EHD1; ITC, 20 °C, KCl 100.0 mM): -10.88 kcal/mol
- ΔS (EH domain of EHD1; ITC, 20 °C, KCl 100.0 mM): −14.5 cal mol^−1 K^−1
- Ka (EH domain of EHD1; ITC, 20 °C, KCl 125.0 mM): 65000 M⁻¹
- TΔS (EH domain of EHD1; ITC, 20 °C, KCl 125.0 mM): -4.046 kcal/mol
- ΔG (EH domain of EHD1; ITC, 20 °C, KCl 125.0 mM): -6.45 kcal/mol
- ΔH (EH domain of EHD1; ITC, 20 °C, KCl 125.0 mM): -10.5 kcal/mol
- ΔS (EH domain of EHD1; ITC, 20 °C, KCl 125.0 mM): −13.8 cal mol^−1 K^−1
- Ka (EH domain of EHD1; ITC, 20 °C, KCl 150.0 mM): 53000 M⁻¹
- TΔS (EH domain of EHD1; ITC, 20 °C, KCl 150.0 mM): -4.163 kcal/mol
- ΔG (EH domain of EHD1; ITC, 20 °C, KCl 150.0 mM): -6.331 kcal/mol
- ΔH (EH domain of EHD1; ITC, 20 °C, KCl 150.0 mM): -10.5 kcal/mol
- ΔS (EH domain of EHD1; ITC, 20 °C, KCl 150.0 mM): −14.2 cal mol^−1 K^−1
- Ka (EH domain of EHD1; ITC, 20 °C, KCl 300.0 mM): 24800 M⁻¹
- TΔS (EH domain of EHD1; ITC, 20 °C, KCl 300.0 mM): -4.369 kcal/mol
- ΔG (EH domain of EHD1; ITC, 20 °C, KCl 300.0 mM): -5.889 kcal/mol
- ΔH (EH domain of EHD1; ITC, 20 °C, KCl 300.0 mM): -10.26 kcal/mol
- ΔS (EH domain of EHD1; ITC, 20 °C, KCl 300.0 mM): −14.9 cal mol^−1 K^−1
- Ka (EH domain of EHD1; ITC, 20 °C, KCl 450.0 mM): 17800 M⁻¹
- TΔS (EH domain of EHD1; ITC, 20 °C, KCl 450.0 mM): -4.721 kcal/mol
- ΔG (EH domain of EHD1; ITC, 20 °C, KCl 450.0 mM): -5.696 kcal/mol
- ΔH (EH domain of EHD1; ITC, 20 °C, KCl 450.0 mM): -10.43 kcal/mol
- ΔS (EH domain of EHD1; ITC, 20 °C, KCl 450.0 mM): −16.1 cal mol^−1 K^−1
- Ka (EH domain of EHD1; ITC, 25.0 °C): 606000 M⁻¹
- TΔS (EH domain of EHD1; ITC, 25.0 °C): -4.056 kcal/mol
- ΔG (EH domain of EHD1; ITC, 25.0 °C): -7.881 kcal/mol
- ΔH (EH domain of EHD1; ITC, 25.0 °C): -11.94 kcal/mol
- ΔS (EH domain of EHD1; ITC, 25.0 °C): −13.6 cal mol^−1 K^−1
- non-electrostatic ΔG (EH domain of EHD1; from (Ka)ne, 20°C): -5.2 kcal/mol
- ΔCp (change in heat capacity upon binding) (EH domain of EHD1; from response of ΔH to temperature, 5 to 25°, ITC): −150 cal mol^−1 K^−1
Molecule: Ac-GPSLNPFDEED-NH2 [Rsn5-NPF1]
- interaction detected by ITC (Eps15 EH2): unable to detect any interaction

- Ka (EH domain of Reps1): 2000 M⁻¹
- Ka [13]: 302000 M⁻¹
- dH [13]: -10.4 kcal/mol
- stoichiometry N [13]: 0.97
- Ka [14]: 168000 M⁻¹
- dH [14]: -10.4 kcal/mol
- stoichiometry N [14]: 0.97
- Ka [4]: 115000 M⁻¹
- dH [4]: -10.3 kcal/mol
- stoichiometry N [4]: 0.95
- Ka [15]: 86500 M⁻¹
- dH [15]: -10.9 kcal/mol
- stoichiometry N [15]: 0.99
- Ka [16]: 65000 M⁻¹
- dH [16]: -10.5 kcal/mol
- stoichiometry N [16]: 1.05
- Ka [5]: 53000 M⁻¹
- dH [5]: -10.5 kcal/mol
- stoichiometry N [5]: 1.09
- Ka [6]: 24800 M⁻¹
- dH [6]: -10.3 kcal/mol
- stoichiometry N [6]: 1.04
- Ka [7]: 17800 M⁻¹
- dH [7]: -10.4 kcal/mol
- stoichiometry N [7]: 1.04
- Ka [8]: 2.03e+06 M⁻¹
- dH [8]: -8.99 kcal/mol
- stoichiometry N [8]: 0.98
- Ka [9]: 1.71e+06 M⁻¹
- dH [9]: -9.68 kcal/mol
- stoichiometry N [9]: 0.98
- Ka [10]: 1.1e+06 M⁻¹
- dH [10]: -10.4 kcal/mol
- stoichiometry N [10]: 0.99
- Ka [11]: 814000 M⁻¹ and 861000 M⁻¹
- dH [11]: -11.3 kcal/mol
- stoichiometry N [11]: 0.98 and 1.02
- Ka [12]: 606000 M⁻¹
- dH [12]: -11.9 kcal/mol
- stoichiometry N [12]: 0.98
Molecule: Ac-GPSLNPFDEED-NH2 [Rsn5-NPF1, peptide of NPF1 of Rabenosyn-5 (Ac-GPSLNPFDEED-NH2)]
